The structures appear in SMILES notation. pIC50: −log10 of the molar value. The source made the active and inactive calls. The rule behind the calls is not given here.

For data set [1], the system named is Hepatitis B virus. Kind of data set: Decrease in HBV S promoter activity infected in human HuH7 cells cotransfected with pHBV1.2 at 10 ug/ml after 24 hrs by luciferase reporter gene assay. The data set is classed as cell-based. The gist of the method:
(§1)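 Huh7 cells were seeded for 24 h, then cotransfected with pHBV1.2, pRLSV40 and a pGL4.17-based Core (nt 1636-1851), S (nt 3114-220), PreS (nt 2438-2855) or X (nt 1071-1357) promoter-luciferase construct for 24 h. Cells were then treated at 10 μg/mL for 24 h and lysates were assayed for luciferase. Mean ± SD, n = 3.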
(In general: A reporter such as luciferase makes a cellular process visible.)

For data set [2], the system named is Huh-7. Description: Decrease in p38 MAPK protein expression in human HuH7 cells transfected with pHBV1.2 at 5 ug/ml after 2 days by immunoblot method relative to control. Background: In western blotting, separated proteins are transferred to a membrane and probed.
Data set [3] in a line: Decrease in NF-kB (unknown origin) promoter activity expressed in human HuH7 cells cotransfected with pHBV1.2 at 10 ug/ml after 24 hrs by luciferase reporter gene assay. The data set is classed as cell-based. The gist of the method: (§2)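 Huh7 cells were seeded for 24 h, then cotransfected with pHBV1.2, pRLSV40 and pAP1-Luc or pNF-κB-Luc responsive-element reporter for 24 h. Cells were treated at 10 μg/mL for 24 h and lysates were assayed for luciferase. Mean ± SD, n = 3, compared with untreated cells.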

Data set [4] in a line: Antiviral activity against Hepatitis B virus subtype adw2 infected in human HuH7 cells assessed as reduction in HBcAg level at 10 ug/ml after 2 days by immunoblot method relative to control. The class given is functional. The method in brief: (§3)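 Huh7 cells were transfected with pHBV1.2 (1.2-fold HBV adw2 genome) for 2 days, then exposed to 2.5, 5 or 10 μg/mL for another 2 days. Whole-cell protein was extracted with protease inhibitors. SHBs, HBcAg and HBx were detected by immunoblot, with α-tubulin for comparison.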

The subject of data set [5] is Huh-7. Description: Decrease in NF-kB p65 protein expression in human HuH7 cells transfected with pHBV1.2 at 5 ug/ml after 2 days by immunoblot method relative to control. The class given is functional. The gist of the method:
(§4)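 Huh7 cells were transfected with pHBV1.2 for 2 days, then treated at 2.5, 5 or 10 μg/mL for another 2 days. Whole-cell protein was extracted with protease inhibitors. NF-κB p65/p50, phospho-p65, IKKα/β and IκBα/phospho-IκBα were detected by immunoblot. Blots are representative of three experiments.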

A short description of data set [6]: Antiviral activity against Hepatitis B virus subtype adw2 infected in human HuH7 cells assessed as effect on HBx level at 2.5 ug/ml after 2 days by immunoblot method relative to control. The data set is classed as functional. The gist of the method: as §3
Data set [7] concerns Huh-7. Kind of data set: Decrease in ERK1/2 protein expression in human HuH7 cells transfected with pHBV1.2 at 2.5 to 10 ug/ml after 2 days by immunoblot method.
Data set [8] has as its system Huh-7. Description: Decrease in IKKbeta protein expression in human HuH7 cells transfected with pHBV1.2 at 2.5 ug/ml after 2 days by immunoblot method relative to control. The data set is classed as functional. The method in brief: as §4
The test system of data set [9] is Huh-7. Description: Decrease in NF-kB p50 protein expression in human HuH7 cells transfected with pHBV1.2 at 10 ug/ml after 2 days by immunoblot method relative to control. The class given is functional. The method in brief:
as §4

The species entered for data set [10] is Homo sapiens. Description: Decrease in SAPK/JNK phosphorylation in human HuH7 cells transfected with pHBV1.2 at 2.5 to 10 ug/ml after 2 days by immunoblot method.
Data set [11] concerns Hepatitis B virus subtype adw2. Description: Antiviral activity against Hepatitis B virus subtype adw2 infected in human HuH7 cells assessed as inhibition of HBsAg secretion after 3 days by EIA. The class given is functional, cell-based. The method in brief: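 HBV-expressing Huh7 cells were given 2.5, 5 or 10 μg/mL for 3 days. HBsAg and HBeAg in the conditioned medium were measured by enzyme immunoassay. Mean ± SD, n = 3, compared with untreated cells.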

Data set [12] deals with Huh-7. Description: Decrease in p38 MAPK protein expression in human HuH7 cells transfected with pHBV1.2 at 10 ug/ml after 2 days by immunoblot method relative to control.
Data set [13] relates to Hepatitis B virus subtype adw2. Kind of data set: Antiviral activity against Hepatitis B virus subtype adw2 infected in human HuH7 cells assessed as reduction in SHBs level at 2.5 to 10 ug/ml after 2 days by immunoblot method. The data set is classed as functional, cell-based. The method in brief: as §3
The nature of data set [14]: Decrease in AP-1 (unknown origin) promoter activity expressed in human HuH7 cells cotransfected with pHBV1.2 at 10 ug/ml after 24 hrs by luciferase reporter gene assay. The data set is classed as cell-based. The method in brief:
as §2

The nature of data set [15]: Antiviral activity against Hepatitis B virus subtype adw2 infected in human HuH7 cells assessed as inhibition of viral DNA replication by RT-PCR method. The data set is classed as functional, cell-based. Particulars: Huh-7.
A short description of data set [16]: Antiviral activity against Hepatitis B virus subtype adw2 infected in human HepG2.2.15 cells assessed as inhibition of HBeAg secretion by EIA.
Data set [17] can be described thus: Antiviral activity against Hepatitis B virus subtype adw2 infected in human HuH7 cells assessed as reduction in HBx level at 5 ug/ml after 2 days by immunoblot method relative to control. The data set is classed as functional. The method in brief:
as §3

Data set [18] has as its target T1, NF-kappa-B inhibitor alpha (Homo sapiens) (UniProt P25963).
T1 sequence (whole entry): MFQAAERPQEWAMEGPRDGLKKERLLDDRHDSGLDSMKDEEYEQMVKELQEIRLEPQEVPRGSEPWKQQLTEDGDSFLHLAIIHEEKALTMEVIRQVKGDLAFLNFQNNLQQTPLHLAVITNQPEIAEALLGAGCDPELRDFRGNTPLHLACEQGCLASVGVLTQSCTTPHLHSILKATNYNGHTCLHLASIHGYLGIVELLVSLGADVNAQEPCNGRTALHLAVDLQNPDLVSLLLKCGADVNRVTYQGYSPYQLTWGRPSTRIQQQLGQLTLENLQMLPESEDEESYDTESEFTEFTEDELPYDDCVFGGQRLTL
Kind of data set: Decrease in IKBalpha phosphorylation in human HuH7 cells transfected with pHBV1.2 at 5 ug/ml after 2 days by immunoblot method relative to control. The data set is classed as cell-based. The method in brief: as §4

The test system of data set [19] is Huh-7. Description: Cytotoxicity against human HuH7 cells infected with Hepatitis B virus subtype adw2 assessed as reduction in cell viability at >80 ug/ml after 3 days by MTS assay. The class given is cell-based. As to conditions: huh-7, 72 h. The method in brief: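 HBV-expressing Huh7 cells were plated for 24 h, then exposed to serial dilutions (2.5–160 μg/mL) for 3 days. Viability was measured by MTS assay. Mean ± SD, n = 4, compared with untreated cells.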
In general terms: Tetrazolium dyes change colour on reduction, which living cells bring about.

In data set [20] the test system is Huh-7. Kind of data set: Decrease in IKKbeta protein expression in human HuH7 cells transfected with pHBV1.2 at 10 ug/ml after 2 days by immunoblot method relative to control. The class given is functional. The gist of the method:
as §4

Data set [21] concerns Huh-7. Description: Decrease in IKBalpha protein expression in human HuH7 cells transfected with pHBV1.2 after 2 days by immunoblot method. The class given is functional, cell-based. The method in brief: as §4
Data set [22] can be described thus: Antiviral activity against Hepatitis B virus in human HepG2.2.15 cells assessed as inhibition of HBsAg secretion by EIA.
Data set [23] concerns Hepatitis B virus. Description: Decrease in HBV core promoter activity infected in human HuH7 cells cotransfected with pHBV1.2 at 10 ug/ml after 24 hrs by luciferase reporter gene assay. The data set is classed as cell-based. The gist of the method:
as §1

In the case of `C=C1C[C@@]23CC[C@H]4[C@@](C)(CCC[C@@]4(C)NC(=O)NCCCC)[C@@H]2CC[C@]1(O)C3`, the result in [1], in data set [3], in data set [7], in data set [10], in [13] and in [14] was Active. Further, in [23], the outcome was Active. The “fold change (FC)” value in data set [2] is 0.98; in data set [4], 0.11; in data set [5] it was 0.88; in data set [6], 1.12; in data set [8] it was 0.99; in data set [9] it was 0.26. The “fold change (FC)” value in [12] turned out to be 0.33; in data set [17], 0.87; in data set [18] it was 0.94; in data set [20], 0.33. Further, the inhibition entry in data set [11] is “Dose-dependent effect”. Besides, the results for the pIC50 in data set [15], in data set [16] and in data set [22] were 4.77, 4.69 and 4.63, respectively. Also, the Activity result in [19] is “Toxic”; in data set [21] it was “Dose-dependent effect”.

For the origin of these results see ChEMBL document CHEMBL3997773, “Synthesis of C-4-Substituted Steviol Derivatives and Their Inhibitory Effects against Hepatitis B Virus” (J Nat Prod, 2016).
